ChEMBL document CHEMBL4513216, “Probing the Open Global Health Chemical Diversity Library for Multistage-Active Starting Points for Next-Generation Antimalarials” (ACS Infect Dis, 2020)

Assay: Toxicity liver stage against HepG2, at 10uM
Format: cell-based
Set-up: test concentration 10 uM, cell line HepG2-A16-CD81EGFP
Conditions: human, HepG2-A16-CD81EGFP cells; read-out: INHIBITION
Summary of the method: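 Uninfected HepG2-A16-CD81EGFP cells, 3 × 10^3 per well, 1536-well, plated on prespotted compound at 10 μM final, parasite-free screening media added to match infected plates; puromycin 10 μM positive, DMSO 0.5% negative; run in parallel with 48 h PbLuc assay at 37 °C, 5% CO2; viability by CellTiter-Glo luminescence, normalized to controls.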

CCCc1nn(C2CCCN(C(C)C)C2=O)c(=O)o1 (stereo unspecified)
cytotoxicity at 10 µM: -6.11%

O=C(CNc1ccc(F)cc1OCC(F)(F)F)NCc1ccco1
cytotoxicity at 10 µM: 7.35%

CCn1nc(C(=O)N2CCCC2c2noc(C)n2)ccc1=O (stereo unspecified)
cytotoxicity at 10 µM: 4.99%

Cc1nc(C(NC(=O)CC(F)(F)F)c2ccc(Cl)cc2)no1 (stereo unspecified)
cytotoxicity at 10 µM: 9.83%

Cc1ccc(NCc2cccc3cn[nH]c23)cc1OC1CCOC1 (stereo unspecified)
cytotoxicity at 10 µM: 1.44%

Cn1ccnc1CCNC(=O)C1CCCN(Cc2cccc(F)c2)C1 (stereo unspecified)
cytotoxicity at 10 µM: -6.87%

COC(=O)C1CCCN1C(=O)c1ccc(-n2nc(C)cc2C)cc1 (stereo unspecified)
cytotoxicity at 10 µM: -10.5%

CC(C)C(C(=O)N1CCN(Cc2ccncc2)CC1)n1cncn1 (stereo unspecified)
cytotoxicity at 10 µM: -13%

Cc1nc2cc(O)nn2c(C)c1CCC(=O)N(C)Cc1cscn1
cytotoxicity at 10 µM: -2.64%

O=C(O)c1cccc(N2C[C@H](NC(=O)C3CCOCC3)[C@@H](C3CC3)C2)n1
cytotoxicity at 10 µM: -4.31%

COc1cccc(Cn2ncnc2COC(C)C)c1
cytotoxicity at 10 µM: -5.62%

CCCS(=O)(=O)N1CCC2(CCCN(Cc3cccc(F)c3F)C2=O)C1 (stereo unspecified)
cytotoxicity at 10 µM: 10.3%

CCNC(=O)[C@@H]1C[C@@H](NC(=O)c2ccsc2)CN1CCCSC
cytotoxicity at 10 µM: -117%

O=C(CN1CCc2ccccc2C1)NCc1cc2n(n1)CCCNC2
cytotoxicity at 10 µM: 2.22%

COc1ccc2c(=O)n(CC3CCCCN3C)ccc2c1OC (stereo unspecified)
cytotoxicity at 10 µM: 3.19%

COCCN(Cc1cccc(O)c1)Cc1ccccc1F
cytotoxicity at 10 µM: 4.73%

Cc1nnc(CN2CCN(C)C3(CCC(=O)N(CCO)CC3)C2)s1 (stereo unspecified)
cytotoxicity at 10 µM: -14.9%

CC1(C)CN(S(=O)(=O)N2CCCC2)CC1c1ccccc1 (stereo unspecified)
cytotoxicity at 10 µM: -0.71%

O=C(C1CCC1)N1CCCn2nc(CNc3ncccn3)cc2C1
cytotoxicity at 10 µM: -123%

CC(C)CN(Cc1ccc(O)c(C(=O)O)c1)Cc1cnn(C)c1
cytotoxicity at 10 µM: -3.86%

COc1ccccc1OCc1cc(C(=O)N2C[C@@H](C)O[C@@H](C)C2)n[nH]1
cytotoxicity at 10 µM: -4.91%

Nc1ccnc(N2CCC(c3nccn3CC3CC3)CC2)n1
cytotoxicity at 10 µM: -0.0638%

CN(Cc1cc2n(n1)CCNC2)Cc1n[nH]c2c1CCC2
cytotoxicity at 10 µM: 5.04%

NC(=O)N1CCCC(C(=O)NCCc2nc(Cc3ccccc3)no2)C1 (stereo unspecified)
cytotoxicity at 10 µM: 8.5%

CCC(=O)N1CCC(c2nnc(Cn3cccn3)n2C2CC2)CC1
cytotoxicity at 10 µM: -12.6%

O=C(O)C(c1ccc2c(c1)OCO2)N1CCC(C(=O)N2CCCC2)CC1 (stereo unspecified)
cytotoxicity at 10 µM: 4.22%

C[C@@H]1CN(C(=O)c2ccc(C#N)nc2)CC[C@@]1(O)C1CCOCC1
cytotoxicity at 10 µM: -11.5%

CSCCCN1CC[C@@H](NC(=O)c2cnccn2)[C@H](O)C1
cytotoxicity at 10 µM: -14.6%

Nc1cc2c(nn1)CCN(C(=O)c1cccc3c1OCO3)C2
cytotoxicity at 10 µM: -8.08%

Cc1nn(C)c(C)c1C1CCCN1C(=O)CCCNc1ncccn1 (stereo unspecified)
cytotoxicity at 10 µM: -3.43%

c1ncc2c(n1)CN(Cc1nc(-c3ccsc3)no1)CC2
cytotoxicity at 10 µM: -4.77%

CC(NC(=O)NCCCn1cncn1)c1ccc(C(F)(F)F)cc1 (stereo unspecified)
cytotoxicity at 10 µM: -7.1%

Cc1nc(C2CCCN2C(=O)c2ccc(N(C)C)nn2)no1 (stereo unspecified)
cytotoxicity at 10 µM: -12.9%

Cc1cc(C)n(CC2CCCN2CCCc2nc3ccccc3o2)n1 (stereo unspecified)
cytotoxicity at 10 µM: -10.9%

COc1ccc(OCCNC(=O)N2CCS(=O)(=O)CC2)cc1
cytotoxicity at 10 µM: -6.95%

COc1c(CNC(c2cccc(F)c2)c2nccn2C)c(C)nn1C (stereo unspecified)
cytotoxicity at 10 µM: -9.19%

O=C(CCc1nnc(-c2ccccc2)o1)N1CCN(CC2CC2)CC1
cytotoxicity at 10 µM: -13.7%

CCN(Cc1cccc2c1OCO2)C(=O)Nc1cn[nH]c1
cytotoxicity at 10 µM: -17.2%

Cc1occc1C(=O)N1CCCC(c2nncn2C)C1 (stereo unspecified)
cytotoxicity at 10 µM: -16%

Cc1cc(C)n(CC2CCCCN2CC(=O)N(C)Cc2ccco2)n1 (stereo unspecified)
cytotoxicity at 10 µM: -9.75%

Cc1cc(NC(=O)C(C)N2CCN(c3nc(C)ns3)CC2)on1 (stereo unspecified)
cytotoxicity at 10 µM: -9.48%

COCC(c1cccc(C(F)(F)F)c1)N(C)C(=O)c1cc(C)no1 (stereo unspecified)
cytotoxicity at 10 µM: 0.0161%

Cc1noc(C)c1CN1CCN(Cc2nccn2C)CC1
cytotoxicity at 10 µM: -4.93%

CC(C)c1nnc(NC(=O)NCc2ccnc(N(C)C)c2)s1
cytotoxicity at 10 µM: 7.29%

Cc1ccc(CN(CCCn2ccnc2)Cc2cnc(N(C)C)nc2)s1
cytotoxicity at 10 µM: -12.6%

Cn1cc(CN2CCCC23CCN(C(=O)c2ccsc2)CC3)cn1
cytotoxicity at 10 µM: 0.993%

O=C(NCc1ccccn1)[C@]12COC[C@H]1CN(Cc1ccsc1)C2
cytotoxicity at 10 µM: 4.91%

Cc1nc(-c2ccnc(N3CCNCC3)n2)no1
cytotoxicity at 10 µM: 2.63%

CCC(=O)N1CCC2(CC1)CN(CCO)Cc1ccccc12
cytotoxicity at 10 µM: 5.23%

CC(C)CN1CCC2(C=C(C(=O)N3CCCC3)c3ccccc32)CC1
cytotoxicity at 10 µM: -3.12%

c1ncn(Cc2cn3c(n2)CN(CC2CCCC2)CC3)n1
cytotoxicity at 10 µM: -127%

CC(C)OCc1nn(C)c2c1CCN(Cc1ccco1)C2
cytotoxicity at 10 µM: -115%

CN(C)[C@@H]1CCN(C(=O)Cc2cccs2)[C@H]1Cc1cnn(C)c1
cytotoxicity at 10 µM: -72.2%

COc1ccccc1CN1CC[C@H]2C[C@@H](C(=O)N3CCCC3)O[C@H]2C1
cytotoxicity at 10 µM: 7.28%

CNC1CCC2(CC1)CNC(=O)c1cc(C)ccc1O2 (stereo unspecified)
cytotoxicity at 10 µM: -9.28%

Cc1ccccc1CNC(=O)N1C[C@@H]2C[C@H](C(=O)N3CCCC3)[C@H](C1)O2
cytotoxicity at 10 µM: 5.68%
